This is an account of results in ChEMBL document CHEMBL3751760, “Discovery of Novel Potent and Selective Agonists at the Melanocortin-3 Receptor” (J Med Chem, 2015).

The target in assay [1] is T1, Melanocyte-stimulating hormone receptor (Homo sapiens, UniProt Q01726). The assay can be described thus: Agonist activity at human melanocortin 1 receptor expressed in HEK293 cells assessed as increase in intracellular cAMP accumulation incubated for 3 mins relative to MT-2. The class given is functional, cell-based. The procedure, abridged:
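Stably transfected HEK293 cells grown in MEM with 10% FBS, penicillin/streptomycin and 1 mM sodium pyruvate, seeded 48 h ahead to 100000 cells/well. Cells preincubated 1 min at 37 °C in EBSS with IBMX (0.5 mM), then exposed to a concentration series for 3 min at 37 °C. Stopped with ice-cold Tris/EDTA, boiled 15 min, cAMP measured by competitive binding kit. Maximal cAMP expressed relative to the MT-II maximum; N = 4.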
(cAMP levels reflect the balance of adenylyl cyclase and phosphodiesterase activity.)
Target sequence in this assay (Q01726 whole entry, looked up): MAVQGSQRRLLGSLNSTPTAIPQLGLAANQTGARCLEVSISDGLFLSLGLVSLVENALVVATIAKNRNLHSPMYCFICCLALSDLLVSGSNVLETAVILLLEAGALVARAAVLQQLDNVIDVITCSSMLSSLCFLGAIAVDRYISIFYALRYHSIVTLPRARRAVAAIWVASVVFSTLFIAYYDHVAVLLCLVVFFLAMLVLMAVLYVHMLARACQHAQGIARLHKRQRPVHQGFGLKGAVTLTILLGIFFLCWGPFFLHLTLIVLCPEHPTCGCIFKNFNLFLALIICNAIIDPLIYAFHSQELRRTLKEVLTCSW

The target of assay [2] is T1, Melanocyte-stimulating hormone receptor. The assay can be described thus: Agonist activity at human melanocortin 1 receptor expressed in HEK293 cells assessed as intracellular cAMP accumulation incubated for 3 mins in presence of IBMX. Format: functional, cell-based. In outline: (§1)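 HEK293 cells stably expressing the receptor were grown in MEM with 10% FBS and seeded 48 h ahead to 100000 cells/well. Cells were preincubated in EBSS with IBMX (0.5 mM) for 1 min at 37 °C, then given varied peptide concentrations for 3 min at 37 °C. The reaction was stopped with ice-cold Tris/EDTA, lysates were boiled 15 min, and cAMP was read by competitive binding kit.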
Target sequence in this assay (Q01726 whole entry): as the sequence (Q01726 whole entry, looked up) above

For assay [3], the target named is T2, Melanocortin receptor 3 (Homo sapiens, UniProt P41968). The assay can be described thus: Displacement of 125I-labeled [Nle4,DPhe7]-alpha-MSH from human melanocortin 3 receptor expressed in HEK293 cells incubated for 40 mins by gamma counting analysis. The class given is cell-based. On the technique in general: In a radioligand displacement assay an active substance lowers the binding of a labelled ligand.

Assay [4] concerns the target T3, Melanocortin receptor 5 (Homo sapiens, UniProt P33032). Briefly: Agonist activity at human melanocortin 5 receptor expressed in HEK293 cells assessed as intracellular cAMP accumulation at 10 uM incubated for 3 mins in presence of IBMX. The class given is functional, cell-based. The procedure, abridged: (§2)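 Stably transfected HEK293 cells were grown in MEM with 10% FBS, penicillin/streptomycin and 1 mM sodium pyruvate, and seeded 48 h before assay to 100000 cells/well. Cells were preincubated 1 min at 37 °C in EBSS with IBMX (0.5 mM), then exposed to peptide for 3 min at 37 °C. The reaction was stopped with ice-cold Tris/EDTA, lysates were boiled 15 min, and cAMP was read by competitive binding kit.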

In assay [5] the target is T3, Melanocortin receptor 5. The assay can be described thus: Displacement of 125I-labeled [Nle4,DPhe7]-alpha-MSH from human melanocortin 5 receptor expressed in HEK293 cells at 10 uM incubated for 40 mins by gamma counting analysis. Format: cell-based. In outline:
(§3)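 Whole-cell competition on stably transfected HEK293 cells, 100000 cells/well, seeded 48 h ahead. Binding buffer: MEM with Earle's salts, 25 mM HEPES pH 7.4, 0.2% BSA, 1 mM 1,10-phenanthroline, leupeptin, bacitracin. Unlabeled peptide plus 125I-[Nle4,DPhe7]-α-MSH (0.1386 nM, 100000 cpm/well) for 40 min at 37 °C. After washing, cells lysed with NaOH/Triton X-100 and read by γ counting.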

The target of assay [6] is T4, Melanocortin receptor 4 (Homo sapiens, UniProt P32245). Briefly: Agonist activity at human melanocortin 4 receptor expressed in HEK293 cells assessed as intracellular cAMP accumulation at 10 uM incubated for 3 mins in presence of IBMX. The class given is functional, cell-based. In outline: as §2
For assay [7], the target named is T4, Melanocortin receptor 4. Briefly: Displacement of 125I-labeled [Nle4,DPhe7]-alpha-MSH from human melanocortin 4 receptor expressed in HEK293 cells incubated for 40 mins by gamma counting analysis. The class given is cell-based.
The target of assay [8] is T1, Melanocyte-stimulating hormone receptor. The assay can be described thus: Displacement of 125I-labeled [Nle4,DPhe7]-alpha-MSH from human melanocortin 1 receptor expressed in HEK293 cells incubated for 40 mins by gamma counting analysis. Format: cell-based. The procedure, abridged: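 Whole-cell competition on stably transfected HEK293 cells, 100000 cells/well, seeded 48 h ahead. Binding buffer: MEM with Earle's salts, 25 mM HEPES pH 7.4, 0.2% BSA, 1 mM 1,10-phenanthroline, leupeptin, bacitracin. After washing, cells lysed with NaOH/Triton X-100 and read by γ counting.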
Target sequence in this assay (Q01726 whole entry): as the sequence (Q01726 whole entry, looked up) above

The target of assay [9] is T2, Melanocortin receptor 3. The assay can be described thus: Agonist activity at human melanocortin 3 receptor expressed in HEK293 cells assessed as intracellular cAMP accumulation at 10 uM incubated for 3 mins in presence of IBMX. The class given is functional, cell-based. In outline: as §2
For assay [10], the target named is T4, Melanocortin receptor 4. Briefly: Agonist activity at human melanocortin 4 receptor expressed in HEK293 cells assessed as intracellular cAMP accumulation incubated for 3 mins in presence of IBMX. Format: functional, cell-based. In outline: as §1
The target of assay [11] is T3, Melanocortin receptor 5. Briefly: Agonist activity at human melanocortin 5 receptor expressed in HEK293 cells assessed as intracellular cAMP accumulation incubated for 3 mins in presence of IBMX. The class given is functional, cell-based. The procedure, abridged:
as §1

Assay [12] addresses T3, Melanocortin receptor 5. The assay can be described thus: Displacement of 125I-labeled [Nle4,DPhe7]-alpha-MSH from human melanocortin 5 receptor expressed in HEK293 cells incubated for 40 mins by gamma counting analysis. The class given is cell-based.
Assay [13] has as its target T2, Melanocortin receptor 3. The assay can be described thus: Agonist activity at human melanocortin 3 receptor expressed in HEK293 cells assessed as intracellular cAMP accumulation incubated for 3 mins in presence of IBMX. The class given is functional, cell-based. The procedure, abridged: as §1
Assay [14] concerns the target T3, Melanocortin receptor 5. Briefly: Agonist activity at human melanocortin 5 receptor expressed in HEK293 cells assessed as increase in intracellular cAMP accumulation incubated for 3 mins relative to MT-2. The class given is functional, cell-based. In outline: (§4)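 Same cAMP protocol in stably transfected HEK293 cells: IBMX (0.5 mM) preincubation for 1 min, then a peptide concentration series for 3 min at 37 °C, and cAMP measured by competitive binding kit.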

Assay [15] has as its target T2, Melanocortin receptor 3. The assay can be described thus: Agonist activity at human melanocortin 3 receptor expressed in HEK293 cells assessed as increase in intracellular cAMP accumulation incubated for 3 mins relative to MT-2. Format: functional, cell-based. The procedure, abridged: as §4
Assay [16] deals with T4, Melanocortin receptor 4. The assay can be described thus: Agonist activity at human melanocortin 4 receptor expressed in HEK293 cells assessed as increase in intracellular cAMP accumulation incubated for 3 mins relative to MT-2. Format: functional, cell-based. In outline:
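Same cAMP protocol in stably transfected HEK293 cells: IBMX (0.5 mM) preincubation for 1 min, then a peptide concentration series for 3 min at 37 °C, and cAMP measured by competitive binding kit. Act% max = highest cAMP level reached by the peptide divided by the highest level reached by MT-II, in percent.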

The target in assay [17] is T1, Melanocyte-stimulating hormone receptor. The assay can be described thus: Displacement of 125I-labeled [Nle4,DPhe7]-alpha-MSH from human melanocortin 1 receptor expressed in HEK293 cells at 10 uM incubated for 40 mins by gamma counting analysis. Format: cell-based. The procedure, abridged:
as §3
Target sequence in this assay (Q01726 whole entry, looked up): as above

Calls of active or inactive are those of the source. The calls are words filed in the database; no cut-off is given here. Where a SMILES comes first, the peptide text is derived from it. Bridges are numbered along the chain shown (N, C = ends). [ ]: non-standard residue; d: D form. d2Nal = N[C@H](Cc1ccc2ccccc2c1)C(=O)O; Nle = CCCC[C@H](N)C(=O)O

T3 sequence (P33032 whole entry): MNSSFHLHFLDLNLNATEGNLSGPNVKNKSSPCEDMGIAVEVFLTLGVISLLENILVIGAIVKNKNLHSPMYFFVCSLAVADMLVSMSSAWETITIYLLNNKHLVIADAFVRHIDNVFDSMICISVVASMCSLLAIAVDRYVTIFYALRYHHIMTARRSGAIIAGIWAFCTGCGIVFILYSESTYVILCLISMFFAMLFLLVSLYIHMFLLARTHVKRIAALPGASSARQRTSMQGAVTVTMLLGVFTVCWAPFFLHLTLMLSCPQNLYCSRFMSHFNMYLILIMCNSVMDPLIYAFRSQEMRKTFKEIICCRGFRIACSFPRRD
T2 sequence (P41968 whole entry): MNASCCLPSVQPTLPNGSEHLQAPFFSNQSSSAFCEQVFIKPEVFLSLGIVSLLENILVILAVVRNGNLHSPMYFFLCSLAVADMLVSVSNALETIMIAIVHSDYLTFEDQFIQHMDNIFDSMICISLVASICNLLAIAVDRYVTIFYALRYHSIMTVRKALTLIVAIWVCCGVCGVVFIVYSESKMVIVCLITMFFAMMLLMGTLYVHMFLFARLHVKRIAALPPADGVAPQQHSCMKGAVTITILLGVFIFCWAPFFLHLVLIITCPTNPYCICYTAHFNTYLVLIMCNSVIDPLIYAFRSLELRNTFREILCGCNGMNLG
T4 sequence (P32245 whole entry): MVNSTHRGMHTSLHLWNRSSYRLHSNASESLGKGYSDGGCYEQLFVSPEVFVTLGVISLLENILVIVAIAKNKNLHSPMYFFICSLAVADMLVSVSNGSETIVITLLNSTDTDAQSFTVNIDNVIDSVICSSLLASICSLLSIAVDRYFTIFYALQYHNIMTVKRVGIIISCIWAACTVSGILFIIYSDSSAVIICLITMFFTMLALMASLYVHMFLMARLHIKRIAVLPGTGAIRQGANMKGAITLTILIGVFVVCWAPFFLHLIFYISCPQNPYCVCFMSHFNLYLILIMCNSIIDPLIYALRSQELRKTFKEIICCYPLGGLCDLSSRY

The term EC50 denotes the midpoint of the concentration-response curve. By IC50 is commonly meant the concentration that gives 50% inhibition. Low values mean higher potency, high ones lower potency. For `CCCC[C@H](NC(C)=O)C(=O)N[C@H]1CC(=O)NCCCC[C@@H](C(N)=O)NC(=O)[C@H](Cc2c[nH]c3ccccc23)NC(=O)[C@H](CCCNC(=N)N)NC(=O)[C@@H](Cc2ccccc2)NC(=O)[C@@H]2CCCN2C(=O)[C@@H]2CCCN2C1=O` (Ac-[Nle]DPP[dF]RWK-NH2; lactam 2-8), the %max in [1] was 100%. In assay [2], the EC50 is 0.86 µM. Further, the IC50 is 0.59 µM in [3], 1.3 µM in assay [7] and greater than 5 µM in assay [8]. The Activity in [4], in assay [6] and in assay [9] was 0% in each case. Also, in assay [5], the inhibition entry was “inactive”.
For `CCCC[C@H](NC(C)=O)C(=O)N[C@H]1CC(=O)NCCCC[C@@H](C(N)=O)NC(=O)[C@H](Cc2c[nH]c3ccccc23)NC(=O)[C@H](CCCNC(=N)N)NC(=O)[C@@H](Cc2ccc3ccccc3c2)NC(=O)[C@@H]2CCCN2C(=O)[C@H](Cc2c[nH]c3ccccc23)NC1=O`, in assay [2] (hek293), the EC50 is greater than 1 µM.
For `CCCC[C@H](NC(C)=O)C(=O)N[C@H]1CC(=O)NCCCC[C@@H](C(N)=O)NC(=O)[C@H](Cc2c[nH]c3ccccc23)NC(=O)[C@H](CCCNC(=N)N)NC(=O)[C@@H](Cc2ccccc2)NC(=O)[C@@H]2CCCN2C(=O)[C@H](Cc2c[nH]c3ccccc23)NC1=O`, the EC50 in assay [2] (hek293) is 0.026 µM; in assay [10], 0.22 µM; in [11], 0.073 µM; in assay [13] it was greater than 1 µM. The IC50 is 0.58 µM in assay [3] (hek293), greater than 1 µM in assay [12], greater than 1 µM in assay [7] (hek293) and greater than 5 µM in [8] (hek293).
`CCCC[C@@H](NC(C)=O)C(=O)N[C@H]1CC(=O)NCCCC[C@@H](C(N)=O)NC(=O)[C@@H](Cc2c[nH]c3ccccc23)NC(=O)[C@@H](CCCNC(=N)N)NC(=O)[C@@H](Cc2ccccc2)NC(=O)[C@@H]2CCCN2C(=O)[C@H](Cc2c[nH]c3ccccc23)NC1=O`: the %max came to 100% in assay [1], 89% in assay [14], 0% in assay [15] and 84% in assay [16].
Turning to `CCCC[C@H](NC(C)=O)C(=O)N[C@@H]1CC(=O)NCCCC[C@H](C(N)=O)NC(=O)[C@H](Cc2c[nH]c3ccccc23)NC(=O)[C@H](CCCNC(=N)N)NC(=O)[C@H](Cc2ccc3ccccc3c2)NC(=O)[C@H]2CCCN2C(=O)[C@@H](Cc2c[nH]c3ccccc23)NC1=O`, the %max in assay [1] came out at 100%. Also, the inhibition entry in [17] was “inactive”.
Take `CCCC[C@H](NC(C)=O)C(=O)N[C@H]1CC(=O)NCCCC[C@@H](C(N)=O)NC(=O)[C@H](Cc2c[nH]c3ccccc23)NC(=O)[C@H](CCCNC(=N)N)NC(=O)[C@@H](Cc2ccc3ccccc3c2)NC(=O)[C@@H]2CCCN2C(=O)[C@@H]2CCCN2C1=O` (Ac-[Nle]DPP[d2Nal]RWK-NH2; lactam 2-8): the %max in [1] was 100%. In assay [8], the IC50 was greater than 5 µM.
